According to ChEMBL document CHEMBL4325893, “Synthesis and antibacterial profiles of targeted triclosan derivatives” (2019):
Values after ≈ are worked out from the molar mass of the structure shown.

How the values were obtained:
[1] = Antibacterial activity against Salmonella enterica subspecies enterica serotype Nottingham NCTC 7832 after 18 hrs; type: functional, Salmonella enterica subsp. enterica serovar Nottingham; details: NCTC 7832, 18 h
Outline: (§1)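 Broth microdilution in Nutrient Broth No. 2; stocks in ethanol diluted to 0.01–128 µg/ml (triclosan) or 0.25–256 µg/ml (glycosides). Overnight 37 °C NB2 cultures diluted 1 in 10^4 in saline and added to the dilutions. Incubation at 37 °C with agitation, OD read every 15 min; MIC is the lowest concentration preventing any OD rise after 18 h.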

Staphylococcus aureus [2] = experiment: Antibacterial activity against Staphylococcus aureus ATCC 25923 after 18 hrs; type: functional; details: ATCC 25923, 18 h; outline: as §1
[3] = system: Salmonella enterica subsp. enterica serovar Abony; experiment: Antibacterial activity against Salmonella enterica subspecies enterica serotype Abony NCTC 6017 after 18 hrs; type: functional; details: NCTC 6017, 18 h; outline: as §1
Staphylococcus aureus [4] = experiment: Antibacterial activity against Staphylococcus aureus ATCC 6538P after 18 hrs; type: functional; outline: as §1
Pseudomonas aeruginosa = experiment: Antibacterial activity against Pseudomonas aeruginosa ATCC 27853 after 18 hrs; type: functional; details: ATCC 27853, 18 h; outline: as §1
Hafnia alvei = experiment: Antibacterial activity against Hafnia alvei 13337 after 18 hrs; type: functional; details: Hafnia alvei, 13337, 18 h; outline: as §1
Klebsiella pneumoniae [5] = experiment: Antibacterial activity against Klebsiella pneumoniae ATCC 13883 after 18 hrs; type: functional; details: ATCC 13883, 18 h; outline: as §1
Streptococcus agalactiae = experiment: Antibacterial activity against Streptococcus agalactiae OCC 182 after 18 hrs; type: functional; details: OCC 182, 18 h
Outline: (§2)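 Broth microdilution in Nutrient Broth No. 2. Ethanol stocks were diluted in broth to 0.01–128 µg/ml for triclosan and 0.25–256 µg/ml for glycosides. Overnight 37°C NB2 cultures were diluted 1 in 10^4 in saline and added to the wells. Plates were incubated at 37°C with OD read every 15 min after agitation. MIC was the lowest concentration giving no OD increase at 18 h.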

Citrobacter freundii = experiment: Antibacterial activity against Citrobacter freundii OCC 851 after 18 hrs; type: functional; details: OCC 851, 18 h; outline: as §1
Klebsiella pneumoniae [6] = experiment: Antibacterial activity against Klebsiella pneumoniae ATCC 10031 after 18 hrs; type: functional; details: ATCC 10031, 18 h; outline: as §1
[7] = Antibacterial activity against Salmonella enterica subspecies enterica serotype Virchow NCTC 5742 after 18 hrs; type: functional, Salmonella enterica subsp. enterica serovar Virchow; details: NCTC 5742, 18 h; outline: as §1
[8] = Antibacterial activity against Enterobacter cloacae ATCC 13047 after 18 hrs; type: functional, Enterobacter cloacae subsp. cloacae; details: ATCC 13047, 18 h; outline: as §1
[9] = system: Staphylococcus saprophyticus; experiment: Antibacterial activity against Staphylococcus saprophyticus ATCC 15305 after 18 hrs; type: functional; details: ATCC 15305, 18 h; outline: as §2
Escherichia hermannii = experiment: Antibacterial activity against Escherichia hermannii 33650 after 18 hrs; type: functional; details: Atlantibacter hermannii, 33650, 18 h; outline: as §1
Proteus mirabilis = experiment: Antibacterial activity against Proteus mirabilis ATCC 12453 after 18 hrs; type: functional; details: ATCC 12453, 18 h; outline: as §1
Streptococcus pneumoniae = experiment: Antibacterial activity against Streptococcus pneumoniae ATCC 49619 after 18 hrs; type: functional; details: ATCC 49619, 18 h; outline: as §2
Staphylococcus aureus [10] = experiment: Antibacterial activity against Staphylococcus aureus ATCC 29213 after 18 hrs; type: functional; details: ATCC 29213, 18 h; outline: as §1
[11] = Antibacterial activity against Salmonella enterica subspecies enterica serotype Arizonae OCC 706 after 18 hrs; type: functional, Salmonella enterica subsp. enterica serovar Arizonae; details: OCC 706, 18 h; outline: as §1
Escherichia coli [12] = experiment: Antibacterial activity against Escherichia coli ATCC 10536 after 18 hrs; type: functional; details: ATCC 10536, 18 h; outline: as §1
[13] = Antibacterial activity against Salmonella enterica subspecies enterica serotype Indiana OCC 597 after 18 hrs; type: functional, Salmonella enterica subsp. enterica serovar Indiana; details: OCC 597, 18 h; outline: as §1
Salmonella enteritidis = experiment: Antibacterial activity against Salmonella enterica subspecies enterica serotype Enteritidis 13076 after 18 hrs; type: functional, Salmonella enterica subsp. enterica serovar Enteritidis; details: Salmonella enterica, 13076, 18 h; outline: as §1
Staphylococcus aureus [14] = experiment: Antibacterial activity against Staphylococcus aureus ATCC 6538 after 18 hrs; type: functional; details: ATCC 6538, 18 h; outline: as §1
[15] = system: Staphylococcus haemolyticus; experiment: Antibacterial activity against Staphylococcus haemolyticus OCC 2223 after 18 hrs; type: functional; details: OCC 2223, 18 h; outline: as §2
[16] = system: Staphylococcus epidermidis; experiment: Antibacterial activity against Staphylococcus epidermidis 155 after 18 hrs; type: functional; details: Staphylococcus epidermidis, 155, 18 h; outline: as §1
Escherichia coli [17] = experiment: Antibacterial activity against Escherichia coli NCTC 13216 after 18 hrs; type: functional; details: NCTC 13216, 18 h; outline: as §1
[18] = system: Staphylococcus epidermidis; experiment: Antibacterial activity against Staphylococcus epidermidis ATCC 12228 after 18 hrs; type: functional; details: ATCC 12228, 18 h; outline: as §1
Escherichia coli [19] = experiment: Antibacterial activity against Escherichia coli ATCC 35218 after 18 hrs; type: functional; details: ATCC 35218, 18 h; outline: as §1
[20] = Antibacterial activity against Salmonella enterica subspecies enterica serotype Dublin OCC 627 after 18 hrs; type: functional, Salmonella enterica subsp. enterica serovar Dublin; details: OCC 627, 18 h; outline: as §1

MIC [1]: 32 to 64 µg/mL (≈ 70.8 to 142 µM) | MIC (Staphylococcus aureus [2]): 8 to 16 µg/mL (≈ 17.7 to 35.4 µM) | MIC [3]: 32 to 64 µg/mL (≈ 70.8 to 142 µM) | MIC (Staphylococcus aureus [4]): 8 to 16 µg/mL (≈ 17.7 to 35.4 µM) | MIC (Pseudomonas aeruginosa): > 256 µg/mL | MIC (Hafnia alvei): 16 µg/mL (≈ 35.4 µM) | MIC (Klebsiella pneumoniae [5]): 1 µg/mL (≈ 2.21 µM) | MIC (Streptococcus agalactiae): > 256 µg/mL | MIC (Citrobacter freundii): 64 µg/mL (≈ 142 µM) | MIC (Klebsiella pneumoniae [6]): 1 µg/mL (≈ 2.21 µM) | MIC [7]: 32 to 64 µg/mL (≈ 70.8 to 142 µM) | MIC [8]: 32 µg/mL (≈ 70.8 µM) | MIC [9]: 64 µg/mL (≈ 142 µM) | MIC (Escherichia hermannii): 32 µg/mL (≈ 70.8 µM) | MIC (Proteus mirabilis): 32 µg/mL (≈ 70.8 µM) | MIC (Streptococcus pneumoniae): 128 µg/mL (≈ 283 µM) | MIC (Staphylococcus aureus [10]): 8 to 16 µg/mL (≈ 17.7 to 35.4 µM) | MIC [11]: 32 to 64 µg/mL (≈ 70.8 to 142 µM) | MIC (Escherichia coli [12]): 16 to 64 µg/mL (≈ 35.4 to 142 µM) | MIC [13]: 32 to 64 µg/mL (≈ 70.8 to 142 µM) | MIC (Salmonella enteritidis): 32 to 64 µg/mL (≈ 70.8 to 142 µM) | MIC (Staphylococcus aureus [14]): 8 to 16 µg/mL (≈ 17.7 to 35.4 µM) | MIC [16]: 8 to 32 µg/mL (≈ 17.7 to 70.8 µM) | MIC (Escherichia coli [17]): 16 to 64 µg/mL (≈ 35.4 to 142 µM) | MIC [18]: 8 to 32 µg/mL (≈ 17.7 to 70.8 µM) | MIC (Escherichia coli [19]): 16 to 64 µg/mL (≈ 35.4 to 142 µM) | MIC [20]: 32 to 64 µg/mL (≈ 70.8 to 142 µM)
SMILES: OC[C@H]1O[C@H](Oc2cc(Cl)ccc2Oc2ccc(Cl)cc2Cl)[C@H](O)[C@@H](O)[C@H]1O
MIC [15]: 16 µg/mL (≈ 35.4 µM)
